Laboratory results reported in PMC4294696 (Bioorganic & medicinal chemistry letters, 2014).
Entries after “also recorded” stand apart in the source; their conditions may differ.

Columns and labels:
[1] = target: T1, 5-HT1AR (Homo sapiens, UniProt P08908); test: 5-HT1AR competition binding with [3H]8-OH-DPAT
T1 sequence (P08908 1-422): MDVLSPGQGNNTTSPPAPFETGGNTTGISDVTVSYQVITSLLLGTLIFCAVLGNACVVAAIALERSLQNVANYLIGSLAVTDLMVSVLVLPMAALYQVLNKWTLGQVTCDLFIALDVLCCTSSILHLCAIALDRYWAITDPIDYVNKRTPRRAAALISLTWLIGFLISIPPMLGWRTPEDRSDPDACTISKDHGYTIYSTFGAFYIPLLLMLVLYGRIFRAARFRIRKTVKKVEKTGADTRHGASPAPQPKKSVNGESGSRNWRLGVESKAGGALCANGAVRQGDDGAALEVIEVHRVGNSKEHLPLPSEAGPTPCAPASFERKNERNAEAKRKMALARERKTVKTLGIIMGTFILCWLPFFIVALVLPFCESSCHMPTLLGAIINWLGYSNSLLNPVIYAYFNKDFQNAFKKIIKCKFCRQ

[2] = tested on: α-1AR; test: α-1AR competition binding with [3H]-7-methoxyprazosin; conditions: for selectivity for 5-HT1AR over α-1AR: ratio of Ki values
[3] = target: T1, 5-HT1AR; test: Agonist-stimulated [35S]GTPγS binding in CHO-h5-HT1A cell membranes; format: biochemical
Outline: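 Membranes from CHO cells stably expressing human 5-HT1AR were used. [35S]GTPγS was added at 0.1 nM and incubation continued for 60 min at room temperature. The reaction was stopped by rapid filtration through GF/B filters, followed by three washes with ice-cold 20 mM HEPES, pH 7.4. Bound radioactivity was counted by liquid scintillation. The response was taken as binding above basal.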

| SMILES | 5-HT1AR binding affinity (in words) [1] | selectivity for 5-HT1AR over α-1AR (in words) [2] | agonist profile as measured by GTPγS binding (in words) [3] | selectivity for 5-HT1AR over α-1AR [2] |
| --- | --- | --- | --- | --- |
| Cn1c(=O)cnn(CCCCN2CCN(c3ccccn3)CC2)c1=O [Compound 27, 4-Methyl-2-(4-(4-(pyridin-2-yl)piperazin-1-yl)butyl)-1,2,4-triazine-3,5(2H,4H)-dione] | high affinity | excellent selectivity |  |  |
| Cn1c(=O)cnn(CCCCN2CCN(c3cccc(F)n3)CC2)c1=O [Compound 32] | high affinity; also recorded: nanomolar affinity | excellent selectivity; also recorded: higher selectivity to 5-HT1AR over α-1AR in comparison to CUMI-101 | robust agonist profile |  |
| Cn1c(=O)cnn(CCCCN2CCN(c3c(Br)cccc3C#N)CC2)c1=O [Compound 23] | sharp decrease in affinity |  |  |  |
| COc1ccccc1N1CCN(CCCCCn2ncc(=O)n(C)c2=O)CC1 [Compound 38] | did not see considerable improvement |  |  |  |
| Cn1c(=O)cnn(CCCCN2CCN(c3ccccc3C#N)CC2)c1=O [Compound 20] | nanomolar affinity |  |  |  |
| Cn1c(=O)cnn(CCCCN2CCN(c3ccccc3OCCCF)CC2)c1=O [Compound 14] | nanomolar affinity |  |  |  |
| Cn1c(=O)cnn(CCCCN2CCN(c3ncccc3F)CC2)c1=O [Compound 29] | high affinity | excellent selectivity |  |  |
| CCOc1ccccc1N1CCN(CCCCn2ncc(=O)n(C)c2=O)CC1 [Compound 12] | nanomolar affinity |  |  |  |
| CSc1ccccc1N1CCN(CCCCn2ncc(=O)n(C)c2=O)CC1 [Compound 17] | nanomolar affinity |  |  |  |
| Cn1c(=O)cnn(CCCCN2CCN(c3ccc(I)cc3)CC2)c1=O [Compound 19] | sharp decrease in affinity |  |  |  |
| Cn1c(=O)cnn(CCCCN2CCN(c3ccccc3S)CC2)c1=O [Compound 31] | nanomolar affinity |  |  | > 10000 times |
| COc1ccc2cccc(N3CCN(CCCCCn4ncc(=O)n(C)c4=O)CC3)c2c1 [Compound 42] | did not see considerable improvement |  |  |  |
| Cn1c(=O)cnn(CCCCN2CCN(c3cccc(Br)n3)CC2)c1=O [Compound 33] | high affinity | excellent selectivity |  |  |
| COc1ccccc1N1CCN(CCCCn2ncc(=O)n(C)c2=O)CC1 [Compound 8] | nanomolar affinity |  |  |  |
| COc1ccc(N2CCN(CCCCn3ncc(=O)n(C)c3=O)CC2)c(OC)c1 [Compound 11] | sharp decrease in affinity |  |  |  |
| Cn1c(=O)cnn(CCCCN2CCN(c3ccccc3O)CC2)c1=O [Compound 24] | nanomolar affinity |  |  | > 10,000 times |
| Cn1c(=O)cnn(CCCCN2CCN(c3cccc(O)c3)CC2)c1=O [Compound 25] | nanomolar affinity; also recorded: high affinity | excellent selectivity |  |  |
| COc1ccc(N2CCN(CCCCn3ncc(=O)n(C)c3=O)CC2)cc1 [Compound 10] | sharp decrease in affinity |  |  |  |
